{
  "source": "paper PMC3013634",
  "about": "(FEMS microbiology letters, 2009)",
  "molecular_target": "T1, sPBP 6 (Escherichia coli, UniProt P08506)",
  "T1 sequence (P08506 28-388 limits assumed)": "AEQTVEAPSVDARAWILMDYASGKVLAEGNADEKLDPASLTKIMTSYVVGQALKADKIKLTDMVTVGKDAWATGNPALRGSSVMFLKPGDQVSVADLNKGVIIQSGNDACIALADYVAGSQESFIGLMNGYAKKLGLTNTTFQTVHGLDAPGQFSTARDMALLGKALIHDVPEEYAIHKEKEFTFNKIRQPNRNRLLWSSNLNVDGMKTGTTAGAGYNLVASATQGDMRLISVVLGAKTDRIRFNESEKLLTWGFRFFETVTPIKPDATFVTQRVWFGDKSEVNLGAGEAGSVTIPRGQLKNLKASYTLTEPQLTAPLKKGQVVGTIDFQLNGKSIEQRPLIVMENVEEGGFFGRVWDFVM",
  "experiment": "acylation rate, fluorescent labelling, SDS-PAGE densitometry",
  "assay_type": "binding",
  "settings": "covalent; labelled compound; active-site serine acylation; 25-100 μM, 30-120 s",
  "in_short": "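Enzyme (250 μg) was incubated with BOCILLIN FL at 25, 50 or 100 μM for 30–120 s, then run on 12% SDS-PAGE and fluorescence-scanned (488/526 nm). Pseudo-first-order ka came from bound density relative to saturation, and k2/K from the slope of ka versus concentration.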",
  "data": [
    {"smiles": "Cc1cc(C)n2c1C=C1C=CC(CCC(=O)Nc3ccc(OCC(=O)N[C@@H]4C(=O)N5[C@@H]4SC(C)(C)[C@@H]5C(=O)[O-])cc3)=[N+]1[B-]2(F)F.[Na+]", "note": "[BOCILLIN FL]", "values": [
      {"measurement": "k2/K / M^-1 s^-1", "result": "1900 ± 65.5", "unit": "M⁻¹ s⁻¹"}
    ]}
  ]
}
